Measurements taken from ChEMBL document CHEMBL1134055, “The synthesis of amino-acid functionalized beta-carbolines as topoisomerase II inhibitors” (2001).

Assays:
[1] = test system: NCI-H520; assay: In vitro cell growth inhibition of H520 cell line determined using non-radioactive cell proliferation assay at a dose of 10 uM; assay type: functional, Homo sapiens
Procedure, shortened: (§1)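 Tetrazolium-type colorimetric proliferation assay (CellTiter 96 AQueous, non-radioactive); cells treated at 10, 50 and 100 µM; read as percent cell survival. All points in quadruplicate. Vehicle control DMSO (0.20%); m-AMSA (20, 40 µM) as reference control.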

[2] = test system: NCI-H520; assay: In vitro cell growth inhibition of H520 cell line determined using non-radioactive cell proliferation assay at a dose of 50 uM; assay type: functional, Homo sapiens; procedure, shortened: as §1
[3] = test system: PC-3; assay: In vitro cell growth inhibition of PC3 cell line determined using non-radioactive cell proliferation assay at a dose of 100 uM; assay type: functional, Homo sapiens; procedure, shortened: as §1
[4] = test system: NCI-H520; assay: In vitro cell growth inhibition of H520 cell line determined using non-radioactive cell proliferation assay at a dose of 100 uM; assay type: functional, Homo sapiens; procedure, shortened: as §1
[5] = test system: PC-3; assay: In vitro cell growth inhibition of PC3 cell line determined using non-radioactive cell proliferation assay at a dose of 10 uM; assay type: functional, Homo sapiens; procedure, shortened: as §1
[6] = test system: PC-3; assay: In vitro cell growth inhibition of PC3 cell line determined using non-radioactive cell proliferation assay at a dose of 50 uM; assay type: functional, Homo sapiens; procedure, shortened: as §1
[7] = test system: PC-3; assay: In vitro cell growth inhibition of PC3 cell line determined using Non-Radioactive Cell Proliferation Assay at a dose of 50 uM; assay type: functional, Homo sapiens; procedure, shortened: as §1
[8] = test system: NCI-H520; assay: In vitro cell growth inhibition of H520 cell line determined using Non-Radioactive Cell Proliferation Assay at a dose of 100 uM; assay type: functional, Homo sapiens; procedure, shortened: as §1
[9] = Inhibition of topo II-mediated DNA relaxation measured by topo II-mediated DNA relaxation assay; - indicates drug does not interaction with topo II; assay type: functional
Procedure, shortened: (§2)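 Relaxation of supercoiled plasmid pUC18 DNA (E. coli) by topo II (2.0 units per reaction) in Tris-Cl pH 8.0 buffer with KCl, MgCl2, ATP, DTT and BSA; 1 µL of 1 mM drug in 10% DMSO per 10 µL reaction, enzyme added last; 37 °C for 30-45 min. Stopped with sarkosyl buffer, chloroform/isoamyl alcohol extraction, 1% agarose gel, ethidium stain. Densitometric qualitative scoring; gels in triplicate.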

[10] = Inhibition of topo II-mediated DNA relaxation measured by topo II-mediated DNA relaxation assay; +++ indicates drug interaction with topo II; assay type: functional; procedure, shortened: as §2
[11] = Inhibition of topo II-mediated DNA relaxation measured by topo II-mediated DNA relaxation assay; ++++ indicates drug interaction with topo II; assay type: functional; procedure, shortened: as §2
[12] = Inhibition of topo II-mediated DNA relaxation measured by topo II-mediated DNA relaxation assay; ++ indicates drug interaction with topo II; assay type: functional; procedure, shortened: as §2
[13] = test system: PC-3; assay: In vitro cell growth inhibition of PC3 cell line determined using Non-Radioactive Cell Proliferation Assay at a dose of 10 uM; assay type: functional, Homo sapiens; procedure, shortened: as §1

| Structure (SMILES) | Cell survival [1] | Cell survival [2] | Cell survival [3] | Cell survival [4] | Cell survival [5] | Cell survival [6] | Cell survival [7] | Cell survival [8] | DNA relaxation [9] | DNA relaxation [10] | DNA relaxation [11] | DNA relaxation [12] | Cell survival [13] |
| --- | --- | --- | --- | --- | --- | --- | --- | --- | --- | --- | --- | --- | --- |
| COC(=O)[C@H]1CCCN1C(=O)[C@@H]1Cc2c([nH]c3ccccc23)[C@@H](c2cc(OC)c(O)c(OC)c2)N1 | 94.3% | 86.1% | 66.3% | 61% | 98% | 99.4% |  |  |  |  |  |  |  |
| COc1cc([C@@H]2c3[nH]c4ccccc4c3C[C@H]3C(=O)N[C@H](C)C(=O)N23)cc(OC)c1O | 93.8% | 99.7% | 95.3% |  | 82.6% |  | 99.5% | 91.5% |  |  |  |  |  |
| COC(=O)[C@@H]1CCCN1C(=O)[C@@H]1Cc2c([nH]c3ccccc23)[C@@H](c2cc(OC)c(O)c(OC)c2)N1 | 80.5% | 83.4% | >100% |  | 96.8% |  | 98.3% | 86.6% | drug does not interact with topo II |  |  |  |  |
| COC(=O)[C@H](NC(=O)[C@@H]1Cc2c([nH]c3ccccc23)[C@@H](c2cc(OC)c(O)c(OC)c2)N1)c1ccccc1 | >100% | >100% | >100% |  | >100% |  | >100% | 99.2% |  | drug interaction with topo II |  |  |  |
| COC(=O)[C@@H](NC(=O)[C@@H]1Cc2c([nH]c3ccccc23)[C@@H](c2cc(OC)c(O)c(OC)c2)N1)c1ccccc1 | 82.7% | 89.9% | 64.5% |  | 88.5% |  | >100% | 86.8% |  |  | drug interaction with topo II |  |  |
| COC(=O)[C@H](NC(=O)[C@@H]1Cc2c([nH]c3ccccc23)[C@@H](c2cc(OC)c(O)c(OC)c2)N1)C(C)C | 90% | >100% | >100% |  | >100% |  | >100% | 98.3% |  |  |  |  |  |
| COC(=O)[C@H](CO)NC(=O)[C@@H]1Cc2c([nH]c3ccccc23)[C@@H](c2cc(OC)c(O)c(OC)c2)N1 | 87% | 90% | >100% |  | 99.7% |  | 98.5% | 79.6% |  |  |  |  |  |
| COC(=O)[C@@H](C)NC(=O)[C@@H]1Cc2c([nH]c3ccccc23)[C@@H](c2cc(OC)c(O)c(OC)c2)N1 | >100% | >100% | >100% |  | 96.9% |  | >100% | >100% |  |  |  | drug interaction with topo II |  |
| COC(=O)[C@@H](NC(=O)[C@@H]1Cc2c([nH]c3ccccc23)[C@@H](c2cc(OC)c(O)c(OC)c2)N1)C(C)C | 87.6% | 85.4% | 95.3% |  | 91.9% |  | 93.1% | 93.6% |  |  |  |  |  |
| COC(=O)[C@H](CCSC)NC(=O)[C@@H]1Cc2c([nH]c3ccccc23)[C@@H](c2cc(OC)c(O)c(OC)c2)N1 | 99.2% | 91.2% | 76.8% |  | 96.7% |  | 88.2% | 79.9% |  |  |  |  |  |
| COC(=O)[C@H](CC(C)C)NC(=O)[C@@H]1Cc2c([nH]c3ccccc23)[C@@H](c2cc(OC)c(O)c(OC)c2)N1 | 84% | 89.2% | 87.6% |  | >100% |  | 98.7% | 83.2% |  |  |  |  |  |
| COc1cc([C@@H]2c3[nH]c4ccccc4c3C[C@H]3C(=O)N4CCC[C@H]4C(=O)N23)cc(OC)c1O | >100% | >100% | >100% | >100% | >100% |  | >100% |  |  |  |  |  |  |
| COC(=O)[C@H](C)NC(=O)[C@@H]1Cc2c([nH]c3ccccc23)[C@@H](c2cc(OC)c(O)c(OC)c2)N1 | >100% | >100% | 95.8% |  | >100% |  | 96.6% | >100% |  |  |  |  |  |
| COC(=O)[C@H](Cc1ccccc1)NC(=O)[C@@H]1Cc2c([nH]c3ccccc23)[C@@H](c2cc(OC)c(O)c(OC)c2)N1 | 59.4% | 97.4% | 18% |  |  |  | 90.6% | 14.8% |  |  |  |  | 97.8% |
| COC(=O)[C@H](Cc1c[nH]c2ccccc12)NC(=O)[C@@H]1Cc2c([nH]c3ccccc23)[C@@H](c2cc(OC)c(O)c(OC)c2)N1 | 67.9% | 61.1% | 6.7% |  | 95.7% |  | 77% | 2.8% |  |  |  |  |  |
| COC(=O)[C@@H](Cc1c[nH]c2ccccc12)NC(=O)[C@@H]1Cc2c([nH]c3ccccc23)[C@@H](c2cc(OC)c(O)c(OC)c2)N1 | >100% | 35.2% | 62.4% |  | >100% |  | 84.9% | 7.2% |  | drug interaction with topo II |  |  |  |
| COC(=O)[C@@H](Cc1ccccc1)NC(=O)[C@@H]1Cc2c([nH]c3ccccc23)[C@@H](c2cc(OC)c(O)c(OC)c2)N1 | 77.6% | 33% | 63.6% |  | >100% |  | >100% | 6.7% |  |  |  |  |  |
| COC(=O)[C@@H](CCSC)NC(=O)[C@@H]1Cc2c([nH]c3ccccc23)[C@@H](c2cc(OC)c(O)c(OC)c2)N1 | >100% | >100% | >100% |  | >100% |  | >100% | 89.6% |  |  |  |  |  |
| COc1cc([C@@H]2c3[nH]c4ccccc4c3C[C@H]3C(=O)NCC(=O)N23)cc(OC)c1O | 91.6% | 69.2% | 86.6% |  | >100% |  | >100% | 51.9% |  |  |  |  |  |
| COC(=O)[C@H](CCCCN)NC(=O)[C@@H]1Cc2c([nH]c3ccccc23)[C@@H](c2cc(OC)c(O)c(OC)c2)N1 | 99.3% | >100% | 90.6% |  | 95.2% |  | 91.2% | >100% |  |  |  |  |  |
| COC(=O)[C@@H](CC(C)C)NC(=O)[C@@H]1Cc2c([nH]c3ccccc23)[C@@H](c2cc(OC)c(O)c(OC)c2)N1 | 85.2% | 84.3% | 99.4% |  | >100% |  | >100% | 80.6% |  |  |  | drug interaction with topo II |  |
| COC(=O)[C@@H](Cc1ccc(O)cc1)NC(=O)[C@@H]1Cc2c([nH]c3ccccc23)[C@@H](c2cc(OC)c(O)c(OC)c2)N1 | >100% | 79% | 89.8% |  | 88.5% |  | >100% | 83.2% |  |  |  |  |  |
| COC(=O)CNC(=O)[C@@H]1Cc2c([nH]c3ccccc23)[C@@H](c2cc(OC)c(O)c(OC)c2)N1 | >100% | >100% | 88.8% |  | 99.7% |  | >100% | >100% |  |  |  |  |  |
| COC(=O)[C@@H](CCCCN)NC(=O)[C@@H]1Cc2c([nH]c3ccccc23)[C@@H](c2cc(OC)c(O)c(OC)c2)N1 | 78.3% | 76.9% | >100% |  | >100% |  | >100% | 87.7% |  |  |  | drug interaction with topo II |  |
| COC(=O)[C@H](Cc1ccc(O)cc1)NC(=O)[C@@H]1Cc2c([nH]c3ccccc23)[C@@H](c2cc(OC)c(O)c(OC)c2)N1 | >100% | >100% | 94.9% |  | >100% |  | 96.4% | 98.6% |  |  |  |  |  |
